Assay results reported in ChEMBL document CHEMBL4177575 (Bioorg Med Chem, 2017).
Active and inactive are the calls of the source. The rule behind the calls is not given here.

Assays:
[1] = test system: A549; assay: Induction of morphological changes in human A549 cells assessed as induction of nucleus bright green staining at 1.85 uM incubated for 12 hrs by acridine orange dye based inverted microscopy and fluorescence microscopy; type: functional, cell-based
Summary of the method: (§1)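 Untreated control included. A549 cells exposed 12 h at 1.85 μM, then single-stained with acridine orange. Nuclei and morphology examined by inverted and fluorescence microscopy.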

[2] = test system: A549; assay: Induction of morphological changes in human A549 cells assessed as induction of apoptotic bodies at 1.85 uM incubated for 12 hrs by acridine orange dye based inverted microscopy and fluorescence microscopy; type: functional, cell-based; summary of the method: as §1
[3] = test system: A549; assay: Induction of apoptosis in human A549 cells assessed as necrotic cell level at 3 uM incubated for 48 hrs by Annexin VFITC and propidium iodide staining based flow cytometry (reference value: 2.69%); type: functional
Summary of the method: (§2)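 A549 cells seeded in RPMI 1640 and treated 48 h at 3, 6 or 12 µM. Cells then stained with Annexin V-FITC plus propidium iodide, 30 min at 4 °C in the dark, and analysed on a FACS Calibur flow cytometer.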

[4] = test system: A549; assay: Induction of apoptosis in human A549 cells assessed as viable cell level at 6 uM incubated for 48 hrs by Annexin VFITC and propidium iodide staining based flow cytometry (reference value: 93.27%); type: functional; summary of the method: as §2
[5] = test system: A549; assay: Induction of apoptosis in human A549 cells assessed as early apoptotic cell level at 3 uM incubated for 48 hrs by Annexin VFITC and propidium iodide staining based flow cytometry (reference value: 0.64%); type: functional; summary of the method: as §2
[6] = biological target: Hepatocyte growth factor receptor (Homo sapiens, UniProt P08581); assay: Inhibition of c-MET (unknown origin) incubated for 10 mins using FAM-labeled peptide and ATP by mobility shift assay
Hepatocyte growth factor receptor, sequence (P08581 whole entry): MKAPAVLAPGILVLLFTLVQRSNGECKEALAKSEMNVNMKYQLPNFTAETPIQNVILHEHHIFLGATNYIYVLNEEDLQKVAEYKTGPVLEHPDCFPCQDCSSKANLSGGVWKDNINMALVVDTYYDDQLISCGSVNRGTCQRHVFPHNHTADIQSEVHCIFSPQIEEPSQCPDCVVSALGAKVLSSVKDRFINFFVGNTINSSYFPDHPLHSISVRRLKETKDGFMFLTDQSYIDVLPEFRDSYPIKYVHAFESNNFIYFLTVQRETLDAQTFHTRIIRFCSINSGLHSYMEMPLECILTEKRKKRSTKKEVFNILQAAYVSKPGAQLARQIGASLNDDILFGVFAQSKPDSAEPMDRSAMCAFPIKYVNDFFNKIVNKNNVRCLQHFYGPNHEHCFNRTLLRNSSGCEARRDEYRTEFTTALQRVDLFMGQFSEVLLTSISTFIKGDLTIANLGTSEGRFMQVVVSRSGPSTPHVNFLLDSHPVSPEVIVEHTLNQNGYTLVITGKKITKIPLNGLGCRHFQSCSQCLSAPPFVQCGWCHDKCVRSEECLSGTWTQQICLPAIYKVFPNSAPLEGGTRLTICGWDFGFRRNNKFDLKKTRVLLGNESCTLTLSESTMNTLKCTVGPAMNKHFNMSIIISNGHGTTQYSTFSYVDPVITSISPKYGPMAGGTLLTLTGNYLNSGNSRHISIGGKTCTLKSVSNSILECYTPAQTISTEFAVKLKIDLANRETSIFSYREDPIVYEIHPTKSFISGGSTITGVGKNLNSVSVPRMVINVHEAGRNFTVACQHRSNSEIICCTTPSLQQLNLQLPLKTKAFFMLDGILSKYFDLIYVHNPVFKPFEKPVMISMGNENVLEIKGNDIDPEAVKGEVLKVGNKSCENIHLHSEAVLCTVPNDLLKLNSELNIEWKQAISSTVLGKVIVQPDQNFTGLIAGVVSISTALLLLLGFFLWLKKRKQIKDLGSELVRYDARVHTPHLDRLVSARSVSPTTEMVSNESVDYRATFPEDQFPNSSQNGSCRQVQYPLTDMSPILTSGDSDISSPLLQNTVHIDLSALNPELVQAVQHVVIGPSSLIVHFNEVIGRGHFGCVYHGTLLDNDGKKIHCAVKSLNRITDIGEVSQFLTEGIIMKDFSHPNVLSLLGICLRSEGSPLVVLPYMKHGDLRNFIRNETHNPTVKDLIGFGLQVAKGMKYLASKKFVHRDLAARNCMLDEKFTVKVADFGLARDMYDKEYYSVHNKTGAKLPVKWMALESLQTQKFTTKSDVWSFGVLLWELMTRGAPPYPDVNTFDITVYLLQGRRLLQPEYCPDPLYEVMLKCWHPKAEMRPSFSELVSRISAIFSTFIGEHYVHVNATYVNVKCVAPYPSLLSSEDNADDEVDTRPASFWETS
Summary of the method: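 Mobility shift assay in 384-well plates. Kinase buffer: 50 mM HEPES pH 7.5, 10 mM MgCl2, 0.0015% Brij-35, 2 mM DTT. Compound, diluted from a 500 μM DMSO stock, preincubated with enzyme 10 min at room temperature. FAM-labelled peptide and ATP then added and the reaction run at 28 °C. Stopped with EDTA-containing buffer and read on Caliper. Inhibition = (max−conversion)/(max−min)×100, with DMSO wells as max and enzyme-free wells as min.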

[7] = test system: A549; assay: Induction of apoptosis in human A549 cells assessed as necrotic cell level at 12 uM incubated for 48 hrs by Annexin VFITC and propidium iodide staining based flow cytometry (reference value: 2.69%); type: functional; summary of the method: as §2
[8] = biological target: Serine/threonine-protein kinase B-raf (Homo sapiens, UniProt P15056); assay: Inhibition of BRAF (unknown origin) incubated for 10 mins using FAM-labeled peptide and ATP by mobility shift assay
Serine/threonine-protein kinase B-raf, sequence (P15056 whole entry): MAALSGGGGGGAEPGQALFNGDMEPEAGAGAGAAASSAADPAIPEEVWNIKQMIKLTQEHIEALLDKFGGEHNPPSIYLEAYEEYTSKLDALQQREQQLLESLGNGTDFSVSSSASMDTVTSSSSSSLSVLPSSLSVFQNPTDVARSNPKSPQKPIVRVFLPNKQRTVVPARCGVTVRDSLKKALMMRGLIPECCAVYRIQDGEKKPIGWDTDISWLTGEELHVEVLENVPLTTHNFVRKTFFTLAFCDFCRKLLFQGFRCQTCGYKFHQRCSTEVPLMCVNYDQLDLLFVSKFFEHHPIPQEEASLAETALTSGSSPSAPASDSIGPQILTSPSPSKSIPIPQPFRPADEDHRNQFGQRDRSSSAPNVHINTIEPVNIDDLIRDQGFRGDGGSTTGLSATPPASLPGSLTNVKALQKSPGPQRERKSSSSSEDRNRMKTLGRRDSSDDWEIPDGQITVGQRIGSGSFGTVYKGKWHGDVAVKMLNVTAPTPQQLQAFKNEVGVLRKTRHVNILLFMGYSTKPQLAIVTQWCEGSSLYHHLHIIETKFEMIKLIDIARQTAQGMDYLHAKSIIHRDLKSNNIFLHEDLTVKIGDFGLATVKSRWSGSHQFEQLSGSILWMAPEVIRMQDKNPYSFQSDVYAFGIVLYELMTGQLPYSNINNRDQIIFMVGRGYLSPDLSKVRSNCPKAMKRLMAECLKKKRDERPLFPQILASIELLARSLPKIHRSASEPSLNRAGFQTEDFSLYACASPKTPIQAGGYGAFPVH

[9] = test system: HepG2; assay: Cytotoxicity against human HepG2 cells assessed as reduction in cell viability incubated for 72 hrs by MTT assay; type: functional, cell-based; conditions: HepG2, 72 h
Summary of the method: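 Cells grown in MEM with 10% FBS; about 4×10^3 cells per well, pre-incubated 24 h at 37 °C in 5% CO2, then exposed to compound for 72 h. Seven concentrations, threefold serial dilution from 100 ug/mL initial. MTT at 5 µg/mL terminal concentration for 4 h; formazan dissolved in DMSO, absorbance read at 492 nm against 630 nm reference. IC50 is the average of two determinations.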

[10] = biological target: Vascular endothelial growth factor receptor 2 (Homo sapiens, UniProt P35968); assay: Inhibition of VEGFR2 (unknown origin) incubated for 10 mins using FAM-labeled peptide and ATP by mobility shift assay
Vascular endothelial growth factor receptor 2, sequence (P35968 whole entry): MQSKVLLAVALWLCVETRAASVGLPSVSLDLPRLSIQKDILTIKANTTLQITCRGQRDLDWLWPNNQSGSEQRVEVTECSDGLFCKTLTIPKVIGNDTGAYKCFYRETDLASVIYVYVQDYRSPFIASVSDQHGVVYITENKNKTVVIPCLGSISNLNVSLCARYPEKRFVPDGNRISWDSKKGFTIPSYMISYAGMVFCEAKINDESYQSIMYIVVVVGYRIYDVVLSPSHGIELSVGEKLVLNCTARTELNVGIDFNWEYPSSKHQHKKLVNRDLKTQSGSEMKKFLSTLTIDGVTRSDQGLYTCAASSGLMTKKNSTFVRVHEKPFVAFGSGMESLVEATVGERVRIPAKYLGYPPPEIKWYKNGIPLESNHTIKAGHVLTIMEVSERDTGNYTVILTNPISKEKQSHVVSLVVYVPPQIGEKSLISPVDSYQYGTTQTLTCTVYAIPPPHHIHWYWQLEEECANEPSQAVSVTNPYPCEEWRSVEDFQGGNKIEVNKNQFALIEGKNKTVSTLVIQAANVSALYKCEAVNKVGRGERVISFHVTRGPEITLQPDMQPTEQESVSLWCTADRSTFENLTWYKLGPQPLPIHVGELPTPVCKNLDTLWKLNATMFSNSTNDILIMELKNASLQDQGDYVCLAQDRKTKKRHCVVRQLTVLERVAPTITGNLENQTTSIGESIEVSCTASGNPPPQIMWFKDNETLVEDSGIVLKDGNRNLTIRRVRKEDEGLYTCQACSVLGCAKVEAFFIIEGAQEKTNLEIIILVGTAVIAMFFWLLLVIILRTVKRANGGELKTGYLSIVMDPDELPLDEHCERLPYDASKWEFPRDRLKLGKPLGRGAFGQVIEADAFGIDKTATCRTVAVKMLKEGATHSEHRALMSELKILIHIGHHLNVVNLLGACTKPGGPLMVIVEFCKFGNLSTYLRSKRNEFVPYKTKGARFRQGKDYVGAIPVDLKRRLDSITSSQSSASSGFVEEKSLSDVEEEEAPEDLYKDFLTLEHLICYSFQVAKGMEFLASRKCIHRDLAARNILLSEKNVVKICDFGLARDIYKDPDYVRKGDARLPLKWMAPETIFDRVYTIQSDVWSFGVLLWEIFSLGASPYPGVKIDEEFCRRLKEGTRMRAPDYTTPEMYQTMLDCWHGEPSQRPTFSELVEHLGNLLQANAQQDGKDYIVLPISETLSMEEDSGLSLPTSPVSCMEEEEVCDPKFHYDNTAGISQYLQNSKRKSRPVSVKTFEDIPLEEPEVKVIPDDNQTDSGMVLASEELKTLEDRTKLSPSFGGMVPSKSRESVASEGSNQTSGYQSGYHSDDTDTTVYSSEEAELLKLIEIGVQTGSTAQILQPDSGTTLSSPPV

IC50 [6]: 540 nM
IC50 [8]: 3400 nM
IC50 [10]: 560 nM
SMILES: CNC(=O)c1cc(Oc2ccc(C3=NNC(c4cccc(Br)c4)C3)cc2)ccn1 (stereo not given)
Activity [1]: Active
Activity [2]: Active
Activity [3]: 4.49%
Activity [4]: 81.93%
Activity [5]: 2.2%
Activity [7]: 2.45%
IC50 [9]: 1850 nM
